High-throughput results: PubChem, Sanford-Burnham Center for Chemical Genomics
A selection follows.
Apaf-1 act – activators of human Apaf-1 apoptosome, primary screen, biochemical, DEVD-Rh110 fluorescence, uHTS | activity change, negative = activation, % at 20 µM | AID 489031, 2010 | Apoptotic protease-activating factor 1 (Homo sapiens), O14727 | 0.31% of 330,000 active | Apaf-1 apoptosome caspase-3 activation; stronger effect = lower value;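 active = activity change at or below -40% at 20 µM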
Target sequence (O14727 whole entry, looked up): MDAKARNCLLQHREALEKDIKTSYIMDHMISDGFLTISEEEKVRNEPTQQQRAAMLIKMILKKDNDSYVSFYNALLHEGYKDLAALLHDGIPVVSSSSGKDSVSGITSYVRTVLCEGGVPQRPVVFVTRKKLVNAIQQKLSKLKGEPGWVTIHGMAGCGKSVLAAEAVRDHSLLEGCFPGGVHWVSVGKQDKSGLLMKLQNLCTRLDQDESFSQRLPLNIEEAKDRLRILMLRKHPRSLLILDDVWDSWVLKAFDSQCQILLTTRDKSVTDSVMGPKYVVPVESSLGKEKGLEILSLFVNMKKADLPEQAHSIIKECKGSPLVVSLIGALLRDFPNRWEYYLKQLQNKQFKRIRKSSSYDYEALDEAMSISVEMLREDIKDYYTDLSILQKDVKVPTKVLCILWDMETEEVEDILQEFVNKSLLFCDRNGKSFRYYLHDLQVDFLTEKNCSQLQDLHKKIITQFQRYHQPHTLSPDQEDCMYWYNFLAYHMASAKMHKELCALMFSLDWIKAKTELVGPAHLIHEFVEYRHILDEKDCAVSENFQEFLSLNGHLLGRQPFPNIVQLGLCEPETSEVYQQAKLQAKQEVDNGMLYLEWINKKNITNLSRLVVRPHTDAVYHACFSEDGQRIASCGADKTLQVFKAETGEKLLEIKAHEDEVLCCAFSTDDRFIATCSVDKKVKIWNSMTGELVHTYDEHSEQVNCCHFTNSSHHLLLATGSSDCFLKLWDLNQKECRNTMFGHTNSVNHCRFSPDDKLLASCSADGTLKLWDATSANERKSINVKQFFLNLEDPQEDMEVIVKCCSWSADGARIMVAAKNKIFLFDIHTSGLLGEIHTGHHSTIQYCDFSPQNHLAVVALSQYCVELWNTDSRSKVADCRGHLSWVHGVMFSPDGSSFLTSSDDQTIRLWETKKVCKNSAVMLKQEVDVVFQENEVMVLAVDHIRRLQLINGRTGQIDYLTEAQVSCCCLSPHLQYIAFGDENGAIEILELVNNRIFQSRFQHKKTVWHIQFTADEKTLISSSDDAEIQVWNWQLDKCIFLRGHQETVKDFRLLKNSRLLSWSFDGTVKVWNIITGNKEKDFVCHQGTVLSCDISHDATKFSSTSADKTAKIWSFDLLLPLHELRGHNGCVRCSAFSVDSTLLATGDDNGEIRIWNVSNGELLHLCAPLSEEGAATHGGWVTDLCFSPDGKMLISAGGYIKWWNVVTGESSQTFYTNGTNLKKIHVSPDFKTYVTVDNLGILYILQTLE
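Schedule: 30 min preincubation, 50 min reaction, room temperature / System: biochemical Apaf-1 apoptosome reconstitution / Medium: 20 mM HEPES pH 7.5 with CHAPS, BSA / Evaluation: Caspase-3 cleavage activity downstream of Apaf-1 activation / Detection: Caspase-3-released Rh110 fluorescence, 540 nm emission, 480 nm excitation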
Rh110 act interf – Rh110 fluorescence interference by putative Apaf-1 activators, confirmation, artefact control for Apaf-1 activator project, biochemical, 20 µM. fluorescence interference (activity change), % at 20 µM, hits read low. quenched caspase reaction, Ex480/Em540. shares compounds with Apaf-1 act. 980 tested, under 10 active. AID 504616, 2011;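 active = mean activity change at or below -40% when tested at 20 µM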
Apaf-1 act conf2 – Apaf-1 activators, single-dose retest, confirmation, biochemical, fluorescence, DEVD-Rh110, 20 µM. activity change, negative = activation, % at 20 µM. shares compounds with Apaf-1 act. AID 504617, 2011. reconstituted apoptosome caspase-3 activity; stronger effect = lower value. 5% of 980 active;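 active = mean activity change at or below -40%, meaning activation of 40% or more, at 20 µM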
Numbers without * were called inactive; / = no result given.

SMILES | Apaf-1 act | Rh110 act interf | Apaf-1 act conf2
COc1ccc2c(c1)c(=O)oc1cc(O)ccc12 | -298.5* | 1.6 | 10.5
CC(=O)c1ccc(N2CCN(C(=O)CCN3C(=S)NC(C)(C)CC3C)CC2)cc1 (configuration not stated) | -138.9* | 6.6 | 15.5
C#CCOCCOCCOCCNc1nc(N2CCN(C(=O)CCCCCCCCCCNC(=O)[C@@H](CCSC)n3cc(CCO)nn3)CC2)nc(N2CCN(C(=O)CCCCCCCCCCNC(=O)[C@H](CO)n3cc(CCCCCN)nn3)CC2)n1 | 71.1 | / | /
COC(=O)c1ccccc1NC1=C/C(=N\S(=O)(=O)c2ccc(C(=O)O)cc2)c2ccccc2C1=O | 95.2 | / | /
COc1cc(/C=C2/C(=O)N(c3ccc([N+](=O)[O-])cc3)N=C2N2CCOCC2)ccc1O | 86.4 | / | /
COCCN(Cc1ccccc1)C(=O)C1CCN(S(=O)(=O)c2ccc3c(c2)OCCO3)CC1 | 49.0 | / | /
COc1ccc(CCN2C(=O)C3C4CC(C5C(C(=O)NN)=NOC45)C3C2=O)cc1OC (configuration not stated) | -311.6* | 11.6 | 12.6
CN1CCc2cccc3c2[C@@H]1Cc1ccc(O)c(O)c1-3 | 49.9 | / | /
Cc1ccc(F)c(NC(=S)Nc2cccc3ccccc23)c1 | 78.2 | / | /
CCCCCCCCCCOC(=O)Cn1c(COc2ccccc2)[n+](C)c2ccccc21 | 73.1 | / | /
Nc1ccc(N(CCO)CCO)cc1 | 84.2 | / | /
O=C(c1ccccc1)c1coc2c1C(=O)c1ccccc1C2=O | 63.6 | / | /
Cc1ccccc1NC(=O)C1CC(Cl)=CCC1C(=O)O (configuration not stated) | -110.5* | 2.1 | 11.3
CC(C)c1ccc(S(=O)(=O)/N=C2/C=CC(=O)c3ccccc32)cc1 | 71.7 | / | /
O[C@@H](c1cc(C(F)(F)F)nc2c(C(F)(F)F)cccc12)[C@H]1CCCCN1 | 51.9 | / | /
CCNC(=S)Nc1cccc(NC(=O)c2ccccc2O)c1 | -206.5* | -3.3 | 14.8
CCN(CC)CCn1c2c(c(SCC(=O)Nc3nccs3)nc1=O)CCCC2 | -49.6* | -4.2 | 10.1
O=c1oc2cc(O)ccc2c2oc3cc(O)ccc3c12 | -40.8* | 14.9 | 18.1
COc1ccc(NC(=O)CC2Nc3cccc4cccc(c34)NC2=O)cc1 (configuration not stated) | 94.2 | / | /
CCOC(=O)C1=C(c2ccccc2)NC(N)=NC1c1ccc(OCc2ccc(C(=O)OC)cc2)cc1 (configuration not stated) | 60.6 | / | /
COc1cccc(C(C[N+](=O)[O-])c2c(C)[nH]n(-c3ccccc3)c2=O)c1 (configuration not stated) | 97.0 | / | /
Cc1ccc2nc(N(CCCN(C)C)C(=O)c3ccc(S(=O)(=O)N4CCc5ccccc5C4)cc3)sc2c1 | 53.0 | / | /
CCCCCN(C(=O)NC(=O)Nc1nncs1)S(C)(=O)=O | -46.3* | -2.0 | 7.2
Cc1ccc(-c2nn3c(C)nnc3c3ccccc23)cc1S(=O)(=O)NCc1ccccc1 | 47.7 | / | /
COc1ccc2cc1Oc1ccc(cc1)C[C@H]1c3c(cc4c(c3Oc3cc5c(cc3OC)CCN(C)[C@@H]5C2)OCO4)CCN1C | 49.2 | / | /
SMILES | Apaf-1 act | Rh110 act interf | Apaf-1 act conf2
O=C1c2ccccc2-c2c1nc1c([n+]2[O-])CCCC1 | 41.6 | / | /
O=C(CCNC(=O)c1ccc(Cl)cc1)NCCCN1CCOCC1 | 48.1 | / | /
Cc1ccc(C(=O)NC2CCN(C(=O)Nc3ccccc3)CC2)cc1 | -49.7* | 5.2 | 6.5
COc1ccc(/C(O)=C2/C(=O)C(=O)N(Cc3ccco3)C2c2cccs2)cc1 (configuration not stated) | -63.6* | 7.1 | 13.5
CCN1CCN(Cc2ccc(NC(=O)c3cc(NC(=O)c4cncc(-c5cccs5)c4)cc(OC)c3)cc2C(F)(F)F)CC1 | 67.9 | / | /
Cc1cccc(CN2C(=O)/C(=C\c3ccc(C(=O)NCCCN4CCN(C)CC4)cc3)Oc3ccccc32)c1 | 52.5 | / | /
CCN(CC)C(=O)[C@H]1C[C@H](CC(=O)NCc2cccc(C(F)(F)F)c2)C(=O)N2CCc3c([nH]c4ccc(Cl)cc34)[C@]12C | 46.4 | / | /
Cc1cccc(NC(=O)c2ccccc2OCC(=O)N2CCOCC2)c1C | -545.5* | 20.1 | 13.8
Cc1cccc(C)c1NC(=O)CSCC(=O)c1ccc(O)c(O)c1 | -160.9* | 12.8 | 13.1
C[C@@H]1CCCCCCCCC(=O)OCCN[C@H](C)CCCCCCCCC(=O)OCCN[C@H](C)CCCCCCCCC(=O)OCCN1 | 68.5 | / | /
COCc1cc(=O)[nH]c(Sc2c(-c3ccccc3)c3ccc(Cl)cc3[nH]c2=O)n1 | -49.5* | 10.1 | 10.9
COc1cc(/C=C2/C(=O)N(c3cccc(Br)c3)N=C2C)cc(OC)c1O | 82.2 | / | /
C=CCNc1nc(Cl)nc(Nc2ccc(OCC)cc2)n1 | -51.5* | -2.5 | 11.1
O=C1CCN(Cc2ccccc2)C=C1c1ccc(Cl)cc1 | 47.3 | / | /
O=C(Oc1ccc[nH]c1=O)c1cc([N+](=O)[O-])cc([N+](=O)[O-])c1 | 93.4 | / | /
CCOc1ccc(S(=O)(=O)N(CC(=O)N2CCc3ccccc32)Cc2ccco2)cc1 | -307.1* | 7.9 | 10.6
Clc1ccc(-c2cn3nc4c(nc3n2)CCCC4)cc1 | 65.3 | / | /
O=C(O)c1cc(O)c2c(c1)[C@@H]([C@H]1c3cc(C(=O)O)cc(O)c3C(=O)c3c(O[C@@H]4O[C@H](CO)[C@@H](O)[C@H](O)[C@H]4O)cccc31)c1cccc(OC3O[C@H](CO)[C@@H](O)[C@H](O)[C@H]3O)c1C2=O (some centres not stated) | 95.4 | / | /
COc1cccc(/C=N/NC(=O)NC23CC4CC(CC(C4)C2)C3)c1O | 40.1 | / | /
CCCC1=Nc2cc(C(=O)NCCCOCC)ccc2Sc2ccccc21 | 45.4 | / | /
CC1CCCN(C2=C(NS(=O)(=O)c3ccc(Br)cc3)C(=O)c3ccccc3C2=O)C1 (configuration not stated) | 51.3 | / | /
NC1=NC[C@@H](Cc2ccc(O)cc2)N1CCCCC1CCCCC1 | 50.9 | / | /
COC(=O)c1sccc1NC(=O)c1c(C)noc1C | -653.9* | 10.0 | 5.1
O=S(=O)(Nc1ccc(O)c2ccccc12)c1cccs1 | 52.4 | / | /
N#Cc1ccc(C23CC4(C2)[C@H](CN(CC2CCCCC2)[C@@H]4c2ccccc2)C3c2ccc(C(F)(F)F)cc2)cc1 (some centres not stated) | 42.3 | / | /
SMILES | Apaf-1 act | Rh110 act interf | Apaf-1 act conf2
CC[C@H](C)[C@@H](C(=O)NCCCCCCCCCCC(=O)N1CCN(C(=O)OC(C)(C)C)CC1)n1cc(CCCCN=C(NC(=O)OC(C)(C)C)NC(=O)OC(C)(C)C)nn1 | 56.1 | / | /
Cc1ccc(S(=O)(=O)NCc2ccc3c(c2)cc(C)n3C)cc1 | 50.6 | / | /
COc1ccc(C(C[N+](=O)[O-])c2c(C)[nH]n(-c3ccccc3)c2=O)cc1 (configuration not stated) | 95.8 | / | /
O=C(Nc1ccc2c(c1)OCO2)C1CCCCN1S(=O)(=O)c1ccccc1 (configuration not stated) | -95.0* | 16.1 | 17.5
COCCCNC(=O)c1c(N)n(-c2ccccc2)c2nc3ccccc3nc12 | 83.6 | / | /
COc1ccc(S(N)(=O)=O)cc1-c1nnc2c3ccccc3c(C)nn12 | -54.3* | 14.0 | 13.3
COc1ccc2nc(NC(=O)c3sc4nc(C)cc(C)c4c3N)sc2c1 | -40.8* | -3.0 | 9.7
CCN(CC)c1ccc(/C=N/N2CCN(Cc3ccccc3)CC2)c(O)c1 | -50.1* | 0.3 | 13.8
CCCCCCCCCn1c2c(c(=N)c3c1CCC3)CCC2 | 49.7 | / | /
